# Source: PubChem
# PKA-R2B activ = PKA-R2B complex activation; P22694+P31323; PKA-R2B holoenzyme dissociation, Cy5-IP20 fluorescence polarization; R2B truncated from residue 108, S112A mutant; 0% DMSO only, 100% 113 µM cGMP; activation, % at 11.4 µM; 340,000 compounds, 0.079% hits; AID 504700;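 active means activation above a cutoff set at the mean over all compounds plus 3 SD, cut at about 18% in these data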;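 further: higher means more holoenzyme dissociation and a rise in polarization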
# procasp7 counter = activates human procaspase-7, counter-screen for procaspase-3 activators; P55210; recombinant procaspase-7, Ac-DEVD-pNA absorbance 405 nm; D23A/D198A/D206A triple mutant, cannot self-cleave; scale: DMSO 0, 5 µM enzyme 100; activation, % at 8.5 µM; 330,000 compounds, 0.093% hits; AID 463210;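 active means percent activation above the screen-wide mean plus 3 SD, cut at about 25% in these data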
# Target sequence (P55210 whole entry D23A/D198A/D206A): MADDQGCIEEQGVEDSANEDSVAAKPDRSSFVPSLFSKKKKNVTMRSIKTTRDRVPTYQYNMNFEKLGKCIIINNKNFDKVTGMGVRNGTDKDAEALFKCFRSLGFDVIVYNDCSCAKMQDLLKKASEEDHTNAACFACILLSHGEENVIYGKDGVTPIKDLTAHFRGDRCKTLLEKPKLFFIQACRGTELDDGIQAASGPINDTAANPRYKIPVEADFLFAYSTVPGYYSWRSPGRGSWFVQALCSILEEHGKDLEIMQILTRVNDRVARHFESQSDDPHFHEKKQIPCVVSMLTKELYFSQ
#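 Test system: Procaspase-7 triple mutant (PC-7 D3A). Also added: Ac-DEVD-pNA substrate, 400 µM as added. Schedule: 1 h enzyme–compound preincubation and 2 h substrate reaction, both 25 °C. Signal: p-Nitroaniline absorbance at 405 nm, read at 0 and 120 min. Control set: low DMSO alone, high DMSO plus 5 µM PC-7.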
# procasp3 activ = activators of human procaspase-3; 330,000 compounds, 0.11% hits; activation, % at 8.5 µM; AID 463141; P42574; recombinant procaspase-3 D3A, Ac-DEVD-pNA absorbance 405 nm;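 active means activation above the mean of all tested compounds plus 3 SD, cut at about 21% in these data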;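 further: 0% = DMSO alone and 100% = DMSO wells spiked with extra 5 µM PC-3 D3A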
# Target sequence (P42574 whole entry D9A/D28A/D175A): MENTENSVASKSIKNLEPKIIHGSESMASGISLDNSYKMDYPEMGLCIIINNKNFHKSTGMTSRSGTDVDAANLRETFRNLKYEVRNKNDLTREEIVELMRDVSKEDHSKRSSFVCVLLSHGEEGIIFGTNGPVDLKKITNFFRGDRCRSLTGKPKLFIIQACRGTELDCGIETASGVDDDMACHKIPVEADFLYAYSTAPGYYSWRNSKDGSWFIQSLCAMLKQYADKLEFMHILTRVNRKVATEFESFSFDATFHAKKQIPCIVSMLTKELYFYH
#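 Evaluation: percent activation relative to control range; Material: Procaspase-3 D3A mutant, all three cleavage aspartates alanine; Compound: single dose, 8.5 µM nominal compound, 0.8% DMSO; Replication: one well per compound; Signal: absorbance at 405 nm, 0 and 120 min; Schedule: 1 h preincubation plus 2 h reaction at 25 °C.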
# PKA-R1A activ = activates the PKA-R1A holoenzyme complex; P00514+P68181; PKA-R1A dissociation, Cy5-IP20 fluorescence polarization; scaled: DMSO 0%, 113 µM cGMP 100%; activation, % at 11.4 µM; 340,000 compounds, 0.083% hits; AID 504707;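 active means percent activation above the mean of all tested compounds plus 3 SD, cut at about 19% in these data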;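 further: higher means more PKAc released from R1A so a rise in polarization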
# PC3 D3A act = activates human procaspase-3, dual activator counter-screen | shares compounds with procasp7 counter | recombinant PC-3 D3A, Ac-DEVD-pNA absorbance 405 nm; aspartates 9, 28, 175 changed to alanine; 100% = enzyme control | activation, % at 8.5 µM | 290 tested, under 10 active;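 active means mean percent activation across triplicates above a set limit taken from the earlier primary procaspase-3 screen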;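 further: 0% = DMSO wells and 100% = DMSO wells with 5 µM added PC-3 D3A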
# Procasp7 act = procaspase-7 (human) activation, dual activator confirmation. shares compounds with procasp7 counter. recombinant procaspase-7, Ac-DEVD-pNA absorbance 405 nm; D23A/D198A/D206A mutant that cannot self-cleave. activation, % at 8.5 µM. 290 tested, under 10 active. AID 493115;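 active means mean activation above a set limit carried over from the earlier primary screen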;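 further: 0% = DMSO only and 100% = DMSO with added 5 µM PC-7 enzyme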
# * marks the source's active call; other numbers are inactive results; . = no result given. Only some compounds are listed: those with a hit (about 0.29% of all), similar ones and a draw of the others.
SMILES,PKA-R2B activ,procasp7 counter,procasp3 activ,PKA-R1A activ,PC3 D3A act,Procasp7 act
O=c1oc2cc(O)ccc2c2oc3cc(O)ccc3c12,-4,26*,-1,0,-28,-36
NC(=O)c1nsc(C(=O)N(c2ccccc2F)C(C(=O)NCc2ccccc2)c2ccc(O)cc2)c1N (stereo not given),-6,34*,18,-3,-28,-36
O=C(CSc1nc2ccccc2nc1N1CCCC1)Nc1ccc(F)cc1,-7,41*,2,-7,-30,-34
Cc1c(CCC(=O)NCCCN2CCCC2=O)c(=O)oc2c(C)c(O)ccc12,-4,26*,28*,-2,-30,-36
COc1ccc(NC2=CC(=O)CC(c3ccccc3)C2)cc1 (stereo not given),4,26*,18,-1,0,-2
CCOC(=O)c1nc(Nc2cc(Cl)ccc2OC)c2ccccc2n1,1,26*,8,-5,-25,-33
O=c1[nH]cnc2nc(-c3ccccc3)c(-c3ccccc3)nc12,5,1,0,4,.,.
CC(C)c1c(C(=O)N/N=C/c2ccc3c(c2)OCO3)nnn1-c1nonc1N,-17,1,6,3,.,.
CC(=O)Nc1ccc(C2CC(c3ccc(Cl)cc3)=NN2c2ccccc2)cc1 (stereo not given),-6,136*,163*,-7,-28,-34
CCOC(=O)N1CCN(S(=O)(=O)c2cc(Br)cnc2N)CC1,8,2,9,-4,.,.
Cc1c(NC(=O)c2ccc(Cl)s2)c(=O)n(-c2ccccc2)n1C,2,-6,1,-4,.,.
CC(C)Nc1ccc(C(CC(N)=O)NC(=O)c2ccc(Br)cc2)cc1[N+](=O)[O-] (stereo not given),-4,-6,9,0,.,.
O=c1oc2ccc3ccccc3c2cc1-c1nc2ccccc2o1,-14,28*,-2,-2,-30,-35
COc1ccccc1NC(=O)N(CCN1CCCC1)Cc1cc2cc(C)ccc2[nH]c1=O,2,4,-1,6,.,.
CCOC(=O)c1sc2c(c1C)C(c1cccs1)C1=C(CCCC1=O)N2 (stereo not given),-9,40*,23*,-3,-29,-35
COc1ccc(N(C(=O)c2snc(C(N)=O)c2N)C(C(=O)NCc2ccc(F)cc2)c2ccc(C)o2)c(OC)c1 (stereo not given),-4,26*,5,-5,2,2
CC(=O)Nc1ccc(C2=NN(c3ccccc3)C(c3ccccc3)C2)cc1 (stereo not given),-7,46*,218*,-11,-28,-36
CCCNC(=O)c1c(N)n(-c2cc(OC)cc(OC)c2)c2nc3ccccc3nc12,-8,29*,115*,-9,-28,-36
COc1c(CC=C(C)C)c(O)cc2oc(=O)c3c4ccc(O)cc4oc3c12,.,27*,27*,.,-29,-35
Cc1cccc(C)c1NC(=O)C(NC=O)c1ccccc1Cl (stereo not given),-12,-2,2,1,.,.
COCCn1ccc2c(OCC(=O)NCCc3ccc(OC)c(OC)c3)cccc2c1=O,1,4,5,-8,.,.
Cc1ccc(S(=O)(=O)NNC(=O)C(=O)NNS(=O)(=O)c2ccc(C)cc2)cc1,0,8,-4,6,.,.
COc1ccc(-c2cc(C(=O)OC3CCOC3=O)c3ccccc3n2)cc1OC (stereo not given),-1,28*,27*,7,15,10
CCOc1ccc(-n2c(SCC(=O)Nc3ccc(OC)cc3)nc3c(c2=O)SCC3)cc1,5,68*,3,-1,0,1
COc1cc(/C=C/C(=O)Nc2nc3ccc(S(=O)(=O)N(C)C)cc3s2)cc(OC)c1OC,1,35*,-18,-5,-30,-35
SMILES,PKA-R2B activ,procasp7 counter,procasp3 activ,PKA-R1A activ,PC3 D3A act,Procasp7 act
CCN(CC)c1ccc(-c2nn3c(-c4ccccc4OC)nnc3s2)cc1,-2,33*,-1,-9,-31,-36
COc1cc(C2N(c3cccc(Cl)c3)C(=O)C3CCCN32)cc(OC)c1OC (stereo not given),-5,-1,-2,-2,.,.
COc1ccc(S(=O)(=O)N2CCN(C(=O)CCOc3ccccc3)CC2)cc1OC,-3,-1,-7,-18,.,.
CCCN(CC(=O)Nc1ccc(Cl)cc1Cl)C(=O)/C=C/c1cc(OC)ccc1OC,-14,37*,13,-7,-8,-7
CCOC(=O)C1CCN(C(=O)CCc2c(C)nc3cc(-c4ccccc4)nn3c2C)CC1,-10,-5,-6,2,.,.
COc1ccc(CN2CCN(C(C)C)C(CCO)C2)cc1Cn1cccn1 (stereo not given),2,-1,-1,-13,.,.
C=CCNc1nc(N)c(C(=C(C#N)C#N)c2ccc(Br)cc2)s1,-18,105*,12,6,-28,-35
Nc1ccc(Sc2nc3ccccc3[nH]2)cc1,-5,-4,3,4,.,.
COc1ccc(NS(=O)(=O)c2ccc(O)c(C(=O)OCC(=O)NC(C)C3CC4CCC3C4)c2)cc1 (stereo not given),-6,6,-7,-2,.,.
Cc1c(CC(=O)N2CCN(C(=O)C3COc4ccccc4O3)CC2)c(=O)oc2c(C)c(O)ccc12 (stereo not given),-4,26*,27*,6,-29,-35
COc1ccc(-c2cc(C(=O)OCC(=O)NC(C)C)c3ccccc3n2)cc1,-2,27*,38*,0,-17,-12
CC1CN(C2=N/C(=C/c3ccc4c(c3)OCO4)C(=O)N2)CC(C)O1 (stereo not given),-8,3,3,-13,.,.
C/C(=N\NC(=O)c1ccc(Cl)cc1)c1cccs1,-3,.,.,-14,.,.
CC(C)=CCc1c(O)cc2c(=O)c3ccc(O)cc3oc2c1O,1,5,0,-6,.,.
Cc1cc(C)n2nc(SCC(=O)Nc3ccc(F)cc3[N+](=O)[O-])nc2n1,-12,-3,7,1,.,.
Cc1c(CC(=O)N2CCN(C(=O)C3COc4ccccc4O3)CC2)c(=O)oc2cc(O)ccc12 (stereo not given),-3,30*,24*,-18,-28,-34
Cc1cc(N2CCOCC2)nc2ccc(NC(=S)NCc3ccc4c(c3)OCO4)cc12,-10,1,1,1,.,.
COc1ccc(N(C(=O)c2ccncc2)S(=O)(=O)c2ccc3c4c(cccc24)C(=O)N3C)cc1,7,32*,-4,7,-28,-34
